A selection: hits, their analogues and other compounds. The true share with any hit is near 4.5%.
OX1R antag-1 = OX1R (HCRTR1) antagonists, primary screen, fluorescence, CHO/OX1R cells, Fluo-8 calcium, orexin A; Orexin/Hypocretin receptor type 1 (Homo sapiens), O43613; Fluo-8 calcium fluorescence; inhibition, % at 5 µM; actives 0.43% (n = 330,000); AID 434989, 2010;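 active = inhibition above its plate's threshold, mean inhibition of all tested compounds on the plate plus 3 SD, cut at about 37% in these data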;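 note: 0% = orexin A challenge wells and 100% = SB-334867-A antagonist wells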
CHO parental Ca = ATP-evoked calcium signal inhibitors, parental CHO, primary screen, counter-screen for OX1R antagonist project, cell-based, fluorescence, Fluo-8 calcium dye; parental CHO-K1, ATP-induced calcium, Fluo-8 fluorescence; actives 0.63% (n = 330,000); inhibition, % at 5.6 µM;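 active = inhibition above that plate's mean sample inhibition plus 3 SD, cut at about 26% in these data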;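 note: 0% = ATP-challenged DMSO wells and 100% = DMSO wells without ATP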
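Material – parental CHO cells · Reagent – ATP stimulus · Compound – single nominal dose of 5.6 µM per compound · Detection – Fluo-8 fluorescence · Read-out basis – percent inhibition of calcium signal · Controls – ATP-challenged DMSO wells low, unchallenged DMSO wells high · Repeats – no replicates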
OX1R antag-2 = antagonists of human orexin 1 receptor (OX1R) | Orexin/Hypocretin receptor type 1 (Homo sapiens), O43613 | OX1R-expressing cells, FRET antagonist read-out | inhibition, % at 6.6 µM | actives 1.8% (n = 330,000); in the data active = inhibition mostly above about 38%, no sharp cut-off; inactive = mostly below about 40%;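 note: 0% = agonist challenge alone and 100% = reference antagonist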
TAAR1 agonist = human TAAR1 agonists, primary screen, Fluo-8 calcium fluorescence, CHO RD-HGA16 cells; actives 0.99% (n = 360,000); Trace amine-associated receptor 1 (Homo sapiens), Q96RJ0; activation, % at 3 µM; vehicle wells 0%, saturating PEA agonist 100%; AID 624467, 2012;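 active = activation above the mean activation of all test compounds in the run plus 3 SD, cut at about 38% in these data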
Target sequence (Q96RJ0 whole entry, looked up): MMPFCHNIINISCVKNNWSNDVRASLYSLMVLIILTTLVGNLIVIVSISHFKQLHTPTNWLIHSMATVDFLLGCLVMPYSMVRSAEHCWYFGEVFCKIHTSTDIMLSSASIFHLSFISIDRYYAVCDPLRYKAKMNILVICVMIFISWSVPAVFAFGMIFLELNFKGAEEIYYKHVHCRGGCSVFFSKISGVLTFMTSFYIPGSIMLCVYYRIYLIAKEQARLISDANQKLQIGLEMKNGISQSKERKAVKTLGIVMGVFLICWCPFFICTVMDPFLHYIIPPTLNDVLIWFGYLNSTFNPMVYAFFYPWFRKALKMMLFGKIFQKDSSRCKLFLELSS
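test system = CHO RD-HGA16 cells carrying human TAAR1 plus Gα16 | schedule = 17-24 h seeding, 75 min 37 °C dye, 30 min RT | compound dosing = 3 µM single concentration | control set = DMSO and PEA EC100 | replicates = n 1 | signal = Fluo-8 fluorescence, 5 s baseline then 140 s kinetic read | measure = percent activation vs PEA EC100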
TAAR1 antagonist = human TAAR1 antagonists, primary screen, Fluo-8 calcium fluorescence, CHO RD-HGA16 cells. AID 624466, 2012. Trace amine-associated receptor 1 (Homo sapiens), Q96RJ0. actives 1.5% (n = 360,000). inhibition, % at 3 µM. antagonist;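 active = inhibition above a per-plate cutoff, the mean inhibition of test compounds on that plate plus 3 SD, cut at about 49% in these data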;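 note: 0% = DMSO plus EC80 beta-PEA response and 100% = DMSO alone without agonist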
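Test system: hTAAR1-expressing CHO RD-HGA16 cells, Gα16-coupled; Probe or stimulus: EC80 β-phenethylamine stimulus; Compound dosing: single nominal final test compound concentration of 3 µM; Timing: 140 s kinetic read after compound, 140 s after agonist; Signal: Fluo-8 calcium-sensitive fluorescence; Measure: % inhibition of agonist calcium response; Controls: DMSO and EC80 PEA controls.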
GPR7 antagonist = GPR7 receptor antagonists, primary screen, cell-based, fluorescence, single concentration; inhibition, % at 4.4 µM; GPR7-expressing cells, fluorescence antagonist assay; actives 1.1% (n = 290,000); in the data active = inhibition above about 16%, passing the limit was not always enough;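 note: cells stimulated with the agonist NPW; 0% = agonist with vehicle and 100% = vehicle without agonist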
Target sequence (P48145 whole entry, looked up): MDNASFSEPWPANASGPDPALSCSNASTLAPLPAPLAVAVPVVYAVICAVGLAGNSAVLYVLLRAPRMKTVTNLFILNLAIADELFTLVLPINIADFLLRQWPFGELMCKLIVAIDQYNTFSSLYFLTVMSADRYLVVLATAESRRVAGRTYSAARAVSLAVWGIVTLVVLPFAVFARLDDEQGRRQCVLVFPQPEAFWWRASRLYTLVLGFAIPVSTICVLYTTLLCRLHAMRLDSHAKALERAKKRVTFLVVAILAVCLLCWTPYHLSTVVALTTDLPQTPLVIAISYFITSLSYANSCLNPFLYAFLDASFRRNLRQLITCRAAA
TAAR1 ag conf = human TAAR1 agonists, retest of hits, confirmation, Fluo-8 calcium fluorescence, CHO RD-HGA16 cells; shares compounds with TAAR1 agonist; activation, % at 3 µM; actives 82% (n = 2,400); scaled: DMSO 0%, maximal phenethylamine 100%;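 active = activation above a cutoff set at the run's mean compound activation plus 3 SD, cut at about 39% in these data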
Ga16 nonsel ag = nonselective calcium mobilization agonists, CHO-Ga16 cells, counter-screen for hTAAR1 agonist project, cell-based, fluorescence, CHO-Ga16 parental line; shares compounds with TAAR1 agonist; Fluo-8 calcium fluorescence; normalized to maximal ATP response, DMSO zero; activation, % at 3 µM; actives 50% (n = 2,400); AID 651787, 2012;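 active = activation above the run cutoff, the mean activation over all tested wells plus 3 SD, cut at about 12% in these data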;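 note: 0% = DMSO wells and 100% = maximal ATP response on the peak over basal ratio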
TAAR1 desens = TAAR1 desensitization by agonist hits, confirmation, counter-screen for TAAR1 agonist project, cell-based, fluorescence, tachyphylaxis; actives 46% (n = 2,400); inhibition, % at 3 µM; AID 651951, 2012; shares compounds with TAAR1 agonist; CHO RD-HGA16 hTAAR1, Fluo-8 calcium, beta-PEA response inhibition;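 active = inhibition above the run cutoff, the mean inhibition of all test compounds plus 3 SD, cut at about 49% in these data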;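 note: beta-PEA stimulus applied at its EC80; loss of beta-PEA calcium signal after compound pretreatment read as receptor desensitization; 0% = DMSO with beta-PEA at EC80 and 100% = DMSO alone without agonist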
Ga16 antag count = inhibition of ATP-evoked calcium response in CHO-Ga16 cells, counter-screen for TAAR1 agonist project, cell-based, fluorescence. shares compounds with TAAR1 agonist. inhibition, % at 3 µM. CHO-Ga16 ATP-induced calcium, Fluo-8 fluorescence. actives 39% (n = 2,400);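 active = inhibition above the plate's mean compound inhibition plus 3 SD, computed per plate, cut at about 22% in these data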;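 note: 0% = EC80 ATP with DMSO and 100% = DMSO wells without ATP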
* = called active by the depositor; · = not tested or not shown.

SMILES | OX1R antag-1 | CHO parental Ca | OX1R antag-2 | TAAR1 agonist | TAAR1 antagonist | GPR7 antagonist | TAAR1 ag conf | Ga16 nonsel ag | TAAR1 desens | Ga16 antag count
O=C(COc1ccc(Cl)cc1Cl)Nc1ccc(CN2CCCCC2)cc1 | -10.7 | -17.5 | 10.0 | 50.5* | 7.4 | 9.0 | 84.1* | 39.6* | 40.8 | 26.8*
CC(CNC(=O)[C@@H](Cc1ccccc1)NC(=O)[C@H]1O[C@@H](n2cnc3c(=O)[nH]c(N)nc32)[C@H](O)[C@@H]1O)c1ccccc1 (stereo partly drawn) | · | · | · | · | · | · | · | 0.8 | · | 2.4
C=CCn1c(SCC(=O)N(CC)c2c(N)n(Cc3ccccc3)c(=O)[nH]c2=O)nnc1-c1ccccc1OC | · | · | · | 877.2* | -1.3 | · | 5.5 | 1.9 | -5.0 | 0.7
CN(CC(=O)Nc1ccccc1C(F)(F)F)Cc1c(O)ccc2ccccc12 | -23.0 | -7.1 | 8.7 | 65.5* | -5.5 | -17.0 | 30.2 | 5.2 | 4.2 | 10.7
Cc1cc(=O)oc2c3c(cc(OCC(=O)NCc4cccnc4)c12)OC(C)(C)CC3 | -36.4 | -20.3 | 10.9 | 1.6 | -2.6 | 3.2 | · | · | · | ·
COc1ccc2[nH]c(=O)c(C(c3nnnn3CC3CCCO3)N3CCc4ccccc4C3)cc2c1 (stereo not drawn) | -25.2 | -16.0 | 12.0 | 61.1* | 8.6 | -7.5 | 54.8* | 6.0 | 15.1 | 20.7
CC1(C)CC(=O)C=C(C#CC2CC2)C1 | · | · | · | 0.7 | 4.0 | · | · | · | · | ·
COc1ccccc1C(=O)NC(=O)COC(=O)CNC(=O)c1ccccc1F | 8.6 | 6.7 | 6.4 | 5.0 | -24.4 | · | · | · | · | ·
NC(Cc1ccccc1)c1csc(Nc2nccc(C(F)(F)F)n2)n1 (stereo not drawn) | · | · | · | 66.7* | 20.2 | · | 86.3* | 54.6* | 42.8 | 47.9*
Cc1nn(CC(=O)NCCc2cccs2)c(=O)c2cc3ccccc3n12 | -34.3 | -19.9 | 11.1 | 47.7* | -5.0 | -5.5 | 37.6* | -0.6 | 0.9 | 4.7
CCOc1ccccc1CN1CCNC(=O)C1CC(=O)N(C)CCc1ccccn1 (stereo not drawn) | -6.5 | -8.8 | 8.5 | 54.4* | -19.6 | -9.7 | 60.3* | 5.6 | 18.1 | 0.9
CC(=O)Nc1ccc2c(c1)Cc1cc(N3C(=O)C=CC3=O)ccc1-2 | · | · | · | 58.9* | 51.6* | · | 34.0 | 29.0* | 47.6 | 53.6*
CCN(C(=O)CN1C(=O)COc2ccc(S(=O)(=O)N3CCCCCC3)cc21)c1cccc(C)c1 | -4.8 | -34.3 | 9.6 | 2.1 | 4.3 | 15.8 | · | · | · | ·
CC(=O)Oc1ccc(OC(C)=O)c2c1CC1(C)OC1(C)C2 (stereo not drawn) | · | · | · | 5.7 | -27.6 | · | · | · | · | ·
CC(C)CN1C(=O)CSCC1(C)C(=O)Nc1ccc2c(c1)OCCO2 (stereo not drawn) | · | · | · | 1.8 | -6.3 | · | · | · | · | ·
O=C(CCl)N(CCCNC(=O)C(F)(F)F)c1ccc([N+](=O)[O-])cc1 | -3.8 | -12.2 | 14.2 | 0.6 | -25.6 | -6.3 | · | · | · | ·
O=C(Cc1n[nH]c(=O)[nH]c1=O)N/N=C/c1cccc(O)c1 | -27.6 | 1.1 | 17.5 | 60.0* | -11.3 | 5.1 | 59.7* | 4.2 | 20.7 | 8.8
CCN(CC)c1ccc(/C=C(/C#N)c2nc3ccccc3[nH]2)c(OC(C)C)c1 | 116.4* | 65.7* | 39.3* | 92.0* | 99.4* | 6.5 | 25.0 | 30.3* | 65.2* | 64.0*
O=c1c(O)c(-c2cccs2)oc2ccc(Cl)cc12 | 91.6* | 70.5* | 22.5 | 291.8* | 110.0* | 23.9* | 151.8* | 151.5* | 89.0* | 84.7*
COc1ccc2c(Cl)c(C(=O)N/N=C/c3ccncc3)sc2c1 | -21.2 | 4.9 | 21.3 | 71.5* | 48.7* | -2.4 | 5.2 | 2.9 | 16.3 | 5.8
COc1ccc(C(CCN2CCCCC2)c2c(OC)cc(OC)c3c(-c4ccccc4)cc(=O)oc23)cc1 (stereo not drawn) | 25.3 | 24.1 | 25.2 | 67.7* | 31.7 | · | 65.7* | 42.4* | 52.5* | 48.1*
CCCCCOc1ccc(Br)cc1CSC(=N)N | · | · | · | 93.4* | 92.8* | 71.7* | 105.6* | 60.1* | 102.0* | 71.5*
CC(=O)c1ccc(S(=O)(=O)N(C)CC(=O)NCc2ccco2)cc1 | -20.2 | -5.5 | 3.5 | 1.8 | 5.5 | · | · | · | · | ·
CCCCOc1ccc(CSC(=N)N)cc1Cl | -30.9 | 0.5 | -4.6 | 100.5* | 0.7 | -0.4 | 108.5* | 55.4* | 60.7* | 27.4*
CCC(=O)NCCSc1c[nH]c2ccccc12 | -1.3 | -4.5 | 8.3 | 5.1 | -0.4 | -6.7 | · | · | · | ·
SMILES | OX1R antag-1 | CHO parental Ca | OX1R antag-2 | TAAR1 agonist | TAAR1 antagonist | GPR7 antagonist | TAAR1 ag conf | Ga16 nonsel ag | TAAR1 desens | Ga16 antag count
Cc1cc(C(C)(C)C)oc1C(=O)N(CC(=O)NC1CCCC1)Cc1ccccc1 | 7.5 | -12.0 | 13.7 | 26.1 | 32.5 | 7.1 | · | · | · | ·
CC(C)c1ccc(NC(=O)[C@@H](C)NC(=O)[C@@H]2Cc3ccccc3CN2)cc1 | -29.7 | -27.8 | 11.6 | 77.6* | -4.2 | -0.9 | 31.1 | 12.4* | -9.3 | 4.4
COc1ccc(/C=C/C(=O)NC(=S)NNC(=O)Cc2cccs2)cc1 | 2.0 | 22.7 | 9.4 | 48.4* | 27.8 | -9.5 | 29.6 | 18.6* | 23.7 | 25.4*
O=S1(=O)N[C@@H](Cc2ccccc2)COc2cccc(N3CCCC3)c21 | · | · | · | 8.1 | 3.7 | · | · | · | · | ·
Cc1cc(N/N=C/c2ccccc2O)c2ccccc2n1 | -24.5 | -3.7 | 12.1 | · | · | 0.2 | · | 3.0 | · | 12.9
CC[C@]12C(=O)N(C)C[C@H]([C@@H]3C(=O)N(C)C(=O)[C@@H]31)N2C(=O)c1ccc(Br)cc1 | · | · | · | 6.2 | 5.4 | · | · | · | · | ·
